To fix the notation:
B1: Osa-1-4 twister ribozyme (parent)
chain: CCGCCUAACACUGCCAAUGCCGGUCCCAAGCCCGGAUAAAAGUGGAGGGGGCGG

Here are results for 167 variants from the RNAGym collection of RNA variant scans (doi:10.1002/anie.201605470).

This data set covers variants of B1. Description: self-cleavage, relative activity (ratio to wild type); higher = more cleavage; co-transcriptional. The method in brief:
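The 48 positions downstream of the cleavage site in a DNA template for a 54-nucleotide Oryza sativa twister ribozyme carried 97 % wild-type base and 1 % of each other base. After in vitro transcription (2 h, 37 °C) with co-transcriptional self-cleavage, the RNA was reverse-transcribed with a template-switching oligonucleotide, PCR-amplified and deep-sequenced. Relative activity is the fraction cleaved, judged by reads with or without upstream sequence and normalised to wild type.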
For the variant A8G C26U, the self-cleavage was found to be 0.18.
As for A8G C26A, the figure is 0.04; as for A8G C26G, 0.27.
A8C G51C: the self-cleavage was 0.03.
As for A8C G51U, the figure is 0.05; as for A8C G51A, 0.06; as for A8C U37C, 0.07.
In the case of A8C U37G, the self-cleavage was found to be 0.1.
As for A8C U37A, the figure is 0.06; as for A8C U12C, 0.07.
As for A8C U12G, the figure is 0.16.
For A8C U12A the value was 0.06.
Consider A8G U18C, for which the self-cleavage is 0.39.
For A8G U18A the value was 0.57.
As for A8G U18G, the figure is 0.49; as for A8G G47A, 0.11; as for A8G G47C, 0.07.
For A8G G47U the value was 0.1; for A8U, 0.49.
For A8G, the self-cleavage is 0.71.
For A8G G51U the value was 0.11.
As for A8G G51A, the figure is 0.22.
As for A8G G51C, the figure is 0.08; as for A8G C9U, 0.1.
As to A8G C9A, the self-cleavage was 0.13.
For A8G C9G the value was 0.2; for A8G C32G, 0.13; for A8G C32A, 0.05.
With A8G C32U, the self-cleavage stood at 0.07.
As for A8C G54A, the figure is 0.09.
As for A8C G54U, the figure is 0.11.
As for A8C G54C, the figure is 0.06.
For A8G G30A, the self-cleavage came out at 0.06.
For the variant A8G G30C, the self-cleavage was found to be 0.07.
As for A8G G30U, the figure is 0.04; as for A8G G23A, 0.13.
For A8G G23U the value was 0.06.
Regarding A8G G23C, the self-cleavage is 0.05.
As for A8U C11U, the figure is 0.11; as for A8U C11A, 0.08; as for A8U C11G, 0.08.
For A8G U37G the value was 0.75; for A8G U37C, 0.68.
Turning to A8G U37A, the self-cleavage is 0.56.
As for A8G C14A, the figure is 0.07; as for A8G C14G, 0.1; as for A8G C14U, 0.14.
On to A8G G35C, for which the self-cleavage came to 0.16.
On to A8G G35A, for which the self-cleavage turned out to be 0.4.
As for A8G G35U, the figure is 0.35.
For A8C G53C the value was 0.02.
For A8C G53A the value was 0.07; for A8C G53U, 0.06; for A8C G34U, 0.07.
Take A8C G34C: the self-cleavage was found to be 0.06.
As for A8G C52G, the figure is 0.58; as for A8G C52U, 0.73; as for A8G C52A, 0.44.
For A8C G45C the value was 0.02.
As for A8C G45A, the self-cleavage turned out to be 0.04.
As for A8C G45U, the figure is 0.04.
For A8G G42A the value was 0.14; for A8G G42U, 0.04.
For A8G G42C the value was 0.12; for A8G G13U, 0.03.
In the case of A8G G13C, the self-cleavage was 0.03.
For A8G G13A, the self-cleavage stood at 0.1.
As for A8G U43A, the figure is 0.23; as for A8G U43C, 0.14; as for A8G U43G, 0.15.
For the variant A8U C9U, the self-cleavage worked out at 0.09.
As for A8U C9A, the figure is 0.09; as for A8U C9G, 0.11.
For A8C G49U the value was 0.03.
As for A8C G49A, the figure is 0.02.
For A8C G49C, the self-cleavage stood at 0.02.
Take A8G G44A: the self-cleavage turned out to be 0.39.
For A8G G44U the value was 0.45.
On to A8G G44C, for which the self-cleavage was determined as 0.35.
For A8C G48U the value was 0.03; for A8C G48C, 0.02.
Take A8C G48A: the self-cleavage turned out to be 0.02.
For A8C G50A the value was 0.06.
As for A8C G50U, the figure is 0.08; as for A8C G50C, 0.08; as for A8G G54C, 0.21.
Turning to A8G G54A, the self-cleavage was 0.27.
As for A8G G54U, the figure is 0.32.
For A8G G48A the value was 0.06; for A8G G48U, 0.04.
For A8G G48C the value was 0.05; for A8G U12G, 0.15.
As to A8G U12C, the self-cleavage was determined as 0.12.
For A8G U12A the value was 0.16; for A8G C20A, 0.49.
As for A8G C20G, the figure is 0.09.
For A8G C20U the value was 0.58; for A8G G45U, 0.14.
On to A8G G45C, for which the self-cleavage amounted to 0.05.
As for A8G G45A, the figure is 0.09.
With A8G G34U, the self-cleavage was 0.16.
With A8G G34A, the self-cleavage was determined as 0.27.
For A8G G34C the value was 0.13; for A8G G49U, 0.06.
For A8G G49C the value was 0.05; for A8G G49A, 0.08.
In the case of A8C G35C, the self-cleavage is 0.08.
Turning to A8C G35U, the self-cleavage amounted to 0.09.
For A8C G35A the value was 0.08.
As for A8C G47C, the figure is 0.03; as for A8C G47A, 0.04; as for A8C G47U, 0.04.
As for A8G C33G, the figure is 0.07; as for A8G C33U, 0.21; as for A8G C33A, 0.1.
As for A8U C14A, the self-cleavage was 0.04.
As for A8U C14U, the figure is 0.1; as for A8U C14G, 0.05; as for A8C G44C, 0.07.
For A8C G44U the value was 0.08.
As for A8C G44A, the self-cleavage was found to be 0.07.
For A8C G42A the value was 0.06; for A8C G42U, 0.04; for A8C G42C, 0.04.
For A8G C27G the value was 0.11.
For A8G C27U the value was 0.11.
On to A8G C27A, for which the self-cleavage was 0.14.
A8G U24C: the self-cleavage was found to be 0.1.
For A8G U24G the value was 0.03.
For the variant A8G U24A, the self-cleavage came to 0.12.
For A8G C31U the value was 0.1; for A8G C31G, 0.08; for A8G C31A, 0.03.
For A8G G19U, the self-cleavage is 0.1.
For A8G G19C the value was 0.07; for A8G G19A, 0.15; for A8G G22C, 0.07.
As for A8G G22A, the figure is 0.2.
For A8G G22U the value was 0.15; for A8C U43G, 0.08; for A8C U43C, 0.08.
For the variant A8C U43A, the self-cleavage amounted to 0.08.
As for A8G C15G, the figure is 0.29.
For A8G C15A the value was 0.12; for A8G C15U, 0.13.
As for A8C U24C, the figure is 0.08; as for A8C U24A, 0.03.
For A8C U24G, the self-cleavage turned out to be 0.01.
Consider A8G G53C, for which the self-cleavage was determined as 0.08.
Regarding A8G G53U, the self-cleavage was 0.11.
For A8G G53A the value was 0.16.
As for A8G C25G, the figure is 0.08; as for A8G C25U, 0.16.
As for A8G C25A, the figure is 0.08; as for A8G G50A, 0.53; as for A8G G50U, 0.43.
As to A8G G50C, the self-cleavage amounted to 0.27.
As for A8U C15A, the figure is 0.08; as for A8C U18A, 0.07.
As for A8C U18C, the self-cleavage is 0.08.
As to A8C U18G, the self-cleavage is 0.17.
For A8G C11G the value was 0.17; for A8G C11A, 0.15; for A8G C11U, 0.19.
As for A8G C21A, the figure is 0.14.
As for A8G C21G, the figure is 0.09; as for A8G C21U, 0.38.
